Experimental data as given in publication PMC3141330 (Biochemistry, 2010).
Several values for one entry are separate records, joined by “and”; a condition that tells them apart may be missing. Equal entries are not always repeated. Entries after “also recorded” stand apart in the source; their conditions may differ.

Columns and labels:
[1] = tested on: HOP in BT474 breast cancer cells; test: Quantitative Western blot: HOP in BT474 cells after 17-AAG; assay type: cell-based; settings: BT474, 0.178 µM 17-AAG, 7 or 14 hours; HOP monomer; same as normal
How it was run: (§1)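 BT474 cells, seeded overnight, were exposed to 0.178 µM test compound (Hsp90 inhibitor) for 7 or 14 h; untreated cells were harvested at 15 h. Cells were counted, then lysed in SDS buffer. Extract from 35,000 cells (Hsp70, Hsp90, HOP) or 70,000 cells (CHIP) was blotted with ECL detection against a linear purified-protein calibration series. Values were converted via cell number and a cell volume of 3.5×10⁻⁶ µl.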

[2] = tested on: CHIP in BT474 breast cancer cells; test: Quantitative Western blot: CHIP in BT474 cells after 17-AAG; assay type: cell-based; settings: BT474, 0.178 µM 17-AAG, 7 or 14 hours; CHIP monomer; constant versus normal
How it was run: as §1

[3] = tested on: Hsp90; settings: ref [32]; cited from earlier work
[4] = tested on: HER2 in BT474 breast cancer cells; test: Western blot: HER2 in BT474 cells after 17-AAG; assay type: cell-based; settings: BT474, 0.178 µM 17-AAG, 7 or 14 hours; qualitative, GAPDH loading control
[5] = tested on: Hsp90 in BT474 breast cancer cells; test: Quantitative Western blot: Hsp90 in BT474 cells after 17-AAG; assay type: cell-based; settings: BT474, 0.178 µM 17-AAG, 7 or 14 hours; Hsp90 dimer; same as normal
How it was run: as §1

[6] = tested on: Hsp70 in BT474 breast cancer cells; test: Quantitative Western blot: Hsp70 in BT474 cells after 17-AAG; assay type: cell-based; settings: BT474, 0.178 µM 17-AAG, 7 or 14 hours; ~10 µM (monomer) under normal conditions
How it was run: as §1

[7] = tested on: HER2/neu; settings: Hsp90 inhibition in cells; CHIP-dependent; ref [17]; cited from earlier work
[8] = tested on: Hsp90-dependent client proteins; settings: CFTRΔF508 and wild-type CFTR; ref [36]; cited from earlier work
[9] = tested on: Hsp70 and Hsp90; settings: ref [18], cited from earlier work
[10] = target: T1, CHIP (Homo sapiens, UniProt Q9UNE7); assay type: biochemical; settings: discussion summary
T1 sequence (Q9UNE7 1-303): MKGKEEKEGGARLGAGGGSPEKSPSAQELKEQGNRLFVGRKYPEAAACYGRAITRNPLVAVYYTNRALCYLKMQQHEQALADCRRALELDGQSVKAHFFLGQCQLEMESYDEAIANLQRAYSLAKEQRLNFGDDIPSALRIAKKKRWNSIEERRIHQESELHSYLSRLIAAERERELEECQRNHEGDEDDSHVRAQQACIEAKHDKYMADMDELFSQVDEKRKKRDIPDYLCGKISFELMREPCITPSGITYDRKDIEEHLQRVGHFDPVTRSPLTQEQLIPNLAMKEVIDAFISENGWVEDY
How it was run: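 Reactions contained 0.091 µM human UBE1, 20 µM UbcH5c, 20 µM CHIP, 100 µM Hsp70 T13G ±188 µM model client peptide. Buffer: 50 mM Tris pH 7.4, 150 mM KCl, 10 mM NaCl, 3 mM MgCl2, 10 mM ATP, 0.1 mM βME. Preincubated 30°C ~10 min, started with 0.5 mM ubiquitin. Timed aliquots ran on Coomassie SDS-PAGE; ubiquitin per CHIP monomer fitted linearly early (slope = rate); three independent experiments, SD.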

[11] = target: T1, CHIP; test: ITC: C-terminal peptides of Hsp70 or Hsp90; assay type: binding; settings: dimer and tetramer species of CHIP, data not shown
[12] = tested on: CHIP; settings: 'normal' non-Hsp90 inhibited cells, cycloheximide; ref [17]; cited from earlier work
[13] = tested on: Hsp90; test: Control Ni-NTA pull-down of HOP by His6-Hsp90; assay type: binding; settings: 20 µM His6-Hsp90, 20 µM HOP without His6-tag, 150 mM KCl, 3 mM MgCl2, Ni-NTA, 4°C
[14] = tested on: Hsp90; test: Competition pull-down: HOP versus GST-CHIP for Hsp90; assay type: binding
How it was run: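 GST-CHIP (10 µM) and His6-Hsp90 (10 µM), or subsets as controls, were mixed with 3–30 µM His6-HOP in 50 mM Tris pH 7.4, 10 mM NaCl, 5 mM βME. Mixtures were held on ice ~10 min, then rotated with glutathione agarose at 4°C for 1 h and washed 4×. Bound protein was eluted in SDS buffer and resolved by Coomassie SDS-PAGE.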

[15] = tested on: Hsp70; settings: ref [35]; cited from earlier work
[16] = tested on: Hsp90; settings: human Hsp90; ref [19]; cited from earlier work

Molecule: C=CCNC1=C2C[C@@H](C)C[C@H](OC)[C@H](O)[C@@H](C)/C=C(\C)[C@H](OC(N)=O)[C@@H](OC)/C=C\C=C(/C)C(=O)NC(=CC1=O)C2=O [17-AAG]
- HOP level upon 17-AAG treatment [1]: ~ 3 µM
- CHIP concentration upon 17-AAG treatment [2]: ~ 0.1 µM
- binding to Hsp90 (in words) [3]: binds to the ATP binding pocket and renders the chaperone unable to facilitate client protein folding process
- HER2 levels upon 17-AAG treatment (in words) [4]: decrease in HER2 levels
- Hsp90 level upon 17-AAG treatment [5]: ~ 5 µM
- total Hsp70 cellular concentration upon 17-AAG treatment [6]: 39 µM and ~ 39 µM
- degradation of HER2/neu (in words) [7]: client proteins such as the oncoprotein HER2/neu undergo rapid CHIP-dependent degradation; also recorded: rapid degradation of the Hsp70/Hsp90 client protein HER2/neu

Molecule: COC1=C2C[C@@H](C)C[C@H](OC)[C@H](O)[C@@H](C)/C=C(\C)[C@H](OC(N)=O)[C@@H](OC)/C=C\C=C(/C)C(=O)NC(=CC1=O)C2=O [geldanamycin]
- degradation of HER2/neu (in words) [7]: rapid degradation of the Hsp70/Hsp90 client protein HER2/neu

Molecule: Carboxyl terminus of Hsc70-interacting protein [CHIP]
- degradation of CFTR on increase in CHIP concentration (in words) [8]: leads to degradation of a cystic fibrosis causing mutant of Hsp70/Hsp90 client protein CFTR, CFTRΔF508; also recorded: also leads to degradation of wild-type CFTR
- effect of CHIP over-expression on Hsp70 levels (in words) ([9]; over-expression of CHIP): decrease in Hsp70 levels
- effect of CHIP on half-life of Hsp70 and Hsp90 (in words) [9]: greatly decreased the half-life of both Hsp70 and Hsp90, with degradation of Hsp70 being more pronounced
- rate of ubiquitination at substrate concentrations much above KM [10]: ~ 0.1 ubiquitin molecules attached/CHIP monomer/minute
- binding of both CHIP oligomeric species to Hsp70 (in words) [11]: both oligomeric species of CHIP bind Hsp70 with the same binding affinity and stoichiometry

Molecule: HER2: oncoprotein, Hsp70/Hsp90 client protein
- half life of HER2 in normal cells [12]: less than 1 hour

Molecule: Hsp70/Hsp90 organizing protein [HOP]
- pull-down of HOP by Hsp90 (in words) [13]: the HOP and Hsp90 interaction is stable; also recorded: HOP does not bind non-specifically to the resin but binds to Hsp90
- competition with CHIP for binding to Hsp90 (in words) ([14]; 3-30 µM His6-HOP, 10 µM GST-CHIP, 10 µM His6-Hsp90, 50 mM Tris pH 7.4, 10 mM NaCl, 5 mM βME, 4°C 1 hour, glutathione agarose): CHIP does not pull-down HOP through Hsp90, but that HOP and CHIP compete for binding to Hsp90; also recorded: HOP is competing with CHIP for binding to Hsp90
- binding of HOP to CHIP, control (in words) ([14]; control lanes, glutathione agarose pull-down with GST-CHIP): HOP does not bind to CHIP

Molecule: Hsp70: heat shock induced monomeric molecular chaperone; recombinant His6-Hsp70
- kcat for client peptide stimulated hydrolysis of ATP by Hsp70 [15]: 0.0017 to 0.005 s⁻¹

Molecule: Hsp90: heat shock induced homo-dimeric molecular chaperone; recombinant His6-Hsp90β
- kcat of ATP hydrolysis by Hsp90 [16]: ~ 0.09 min^−1
